Results gathered from unrelated publications.

For `Cc1c(C(=O)O)ccc2c3n(nc12)[C@@H]1[C@H](C3)N(CC2CC2)[C@@]2(C(=O)Nc3cc(Cl)ccc32)[C@H]1c1cccc(Cl)c1F`, the Cmax was 900 nM (female minipig, plasma; oral, 2 mg/kg).
The Papp of `CC(C)Cc1ccc(C(C)C(=O)O)cc1` (stereo not drawn) is reported as 11.6 ×10⁻⁶ cm/s (PAMPA-BBB; pH 7.4).
With `O=C1CC[C@H](N2Cc3cc(N4CCN(CC5CCN(c6ccc([C@@H]7c8ccc(O)cc8CC[C@@H]7c7ccccc7)cc6)CC5)CC4)ccc3C2=O)C(=O)N1` the AUC(0-inf) was 11600 ng·h/mL (female Sprague-Dawley rat, plasma; intravenous, 5 mg/kg, fed).
The Papp of `O=[N+]([O-])c1ccc2c(c1)S(=O)(=O)C=C2` is reported as 3.98 ×10⁻⁶ cm/s (PAMPA-BBB; pH 7.4).
For `N#C[C@@]12C[C@@H]1[C@@H](n1cnc3c(N[C@@H](C4CCC4)C4CC4)nc(I)nc31)[C@H](O)[C@@H]2O`, the AUC(0-inf) was 349 ng·h/mL (male Wistar rat, plasma; oral, 10 mg/kg).
With `CC(C)C[C@@H]1NC(=O)[C@H](C)NC(=O)[C@H](Cc2ccccc2)NCC2=CC=C(CN(C)C1=O)O2` the Papp was 1.9 ×10⁻⁶ cm/s (PAMPA; 100 µM, 17 h, pH 6.4).
`CCCCCCCc1[nH]c2ccccc2c(=O)c1O` has a Papp of 1.2 to 4 ×10⁻⁶ cm/s (PAMPA; 40 µM, 5 h, pH 7.4).
For `CC(C)C[C@@H]1NC(=O)CN(C)C(=O)[C@H](Cc2ccccc2)NCC2=CC=C(CNC1=O)O2`, the Papp was 1.3 ×10⁻⁶ cm/s (PAMPA; 100 µM, 17 h, pH 6.4).
`CC(C)NCC(O)COc1cccc2ccccc12` (stereo not drawn) has a Papp of 14.3 ×10⁻⁶ cm/s (PAMPA; 40 µM, 5 h, pH 7.4).
